Reference: ChEMBL document CHEMBL4732211, “Multifunctional agents based on benzoxazolone as promising therapeutic drugs for diabetic nephropathy” (Eur J Med Chem, 2021)
The source made the active and inactive calls. No cut-off for these calls is given here.

Key:
Mus musculus [1] = experiment: Antioxidant activity in STZ-induced diabetic Kunming mouse assessed as reduction in liver MDA level at 80 mg/kg, po administered QD via gavage for 4 weeks and measured at 6 hrs post-final drug dose relative to STZ-treated group; assay type: functional; conditions: 672 h
Mus musculus [2] = experiment: Reno-protective activity in STZ-induced Kunming mouse model of diabetes assessed as reduction in albumin to creatinine ratio at 80 mg/kg, po administered QD via gavage for 4 weeks; assay type: functional; conditions: 672 h
Mus musculus [3] = experiment: Antidiabetic activity in STZ-induced Kunming mouse model of diabetes assessed as reduction in blood glucose level at 160 mg/kg, po administered daily via gavage for 8 weeks and measured at week 2; assay type: functional; conditions: 336 h, time 2 weeks
Mus musculus [4] = experiment: Reno-protective activity in STZ-induced Kunming mouse model of diabetes assessed as glomerular atrophy and inflammatory cell infiltration at 160 mg/kg, po administered daily via gavage for 8 weeks by H and E staining based histological analysis; assay type: functional, organism-based
Mus musculus [5] = experiment: Antidiabetic activity in STZ-induced Kunming mouse model of diabetes assessed as reduction in blood glucose level at 80 mg/kg, po administered daily via gavage for 8 weeks and measured at week 6; assay type: functional; conditions: 1008 h, time 6 weeks
Mus musculus [6] = experiment: Antioxidant activity in STZ-induced diabetic Kunming mouse assessed as increase in SOD level in kidney at 80 mg/kg, po administered daily via gavage for 8 weeks and measured at 6 hrs post-final drug dose; assay type: functional
Mus musculus [7] = experiment: Reno-protective activity in STZ-induced Kunming mouse model of diabetes assessed as urinary total protein excretion at 160 mg/kg, po administered daily via gavage for 8 weeks and measured at week 8 relative to control; assay type: functional
Mus musculus [8] = experiment: Antidiabetic activity in STZ-induced Kunming mouse model of diabetes assessed as reduction in blood glucose level at 80 mg/kg, po administered QD via gavage for 4 weeks and measured at week 2 to 4; assay type: functional, organism-based; conditions: time 2-4 weeks
Mus musculus [9] = experiment: Reno-protective activity in STZ-induced Kunming mouse model of diabetes assessed as urinary total protein excretion at 160 mg/kg, po administered daily via gavage for 8 weeks and measured at week 4 relative to control; assay type: functional; conditions: time 4 weeks
HEK-293T = experiment: Cytotoxicity against human HEK293T cells at 25 to 200 uM measured after 24 hrs by MTT assay; assay type: cell-based; conditions: dose 25-200 µM
Summary of the method: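 293T cells seeded at 1×10^5/well and exposed to 25, 50, 100 and 200 for 24 h at 37 °C; viability by MTT kit.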

[10] = target: Aldo-keto reductase family 1 member A1 (Rattus norvegicus, UniProt P51635); experiment: Inhibition of Wistar rat kidney ALR1 assessed as reduction in NADPH oxidation using sodium D-glucuronate and NADPH as substrate preincubated for 10 mins followed by substrate addition and measured for 4 mins by spectrophotometric analysis; assay type: tissue-based
Sequence of Aldo-keto reductase family 1 member A1 (P51635 whole entry, looked up): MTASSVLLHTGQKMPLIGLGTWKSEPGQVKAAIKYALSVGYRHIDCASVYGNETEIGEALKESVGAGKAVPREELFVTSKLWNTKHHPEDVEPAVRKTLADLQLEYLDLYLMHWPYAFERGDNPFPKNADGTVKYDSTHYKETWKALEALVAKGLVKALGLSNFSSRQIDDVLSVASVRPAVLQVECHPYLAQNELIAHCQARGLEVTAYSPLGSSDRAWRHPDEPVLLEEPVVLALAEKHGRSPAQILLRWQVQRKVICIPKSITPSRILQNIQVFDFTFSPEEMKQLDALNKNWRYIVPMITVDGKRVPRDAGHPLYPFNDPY

Mus musculus [11] = experiment: Reno-protective activity in STZ-induced Kunming mouse model of diabetes assessed as reduction in urinary total protein excretion at 80 mg/kg, po administered QD via gavage for 4 weeks and measured at week 2 to 4; assay type: functional, organism-based; conditions: time 2-4 weeks
Mus musculus [12] = experiment: Antioxidant activity in STZ-induced diabetic Kunming mouse assessed as rise in liver MDA level at 80 mg/kg, po administered QD via gavage for 4 weeks and measured at 6 hrs post-final drug dose relative to normal group; assay type: functional
Mus musculus [13] = experiment: Antidiabetic activity in STZ-induced Kunming mouse model of diabetes assessed as reduction in blood glucose level at 160 mg/kg, po administered daily via gavage for 8 weeks and measured at week 8; assay type: functional; conditions: 1344 h
Mus musculus [14] = experiment: Antidiabetic activity in STZ-induced Kunming mouse model of diabetes assessed as reduction in blood glucose level at 160 mg/kg, po administered daily via gavage for 8 weeks and measured at week 6; assay type: functional; conditions: 1008 h, time 6 weeks
[15] = Antioxidant activity assessed as DPPH radical scavenging activity at 10 uM after 30 mins by spectrophotometric analysis; assay type: functional
Summary of the method: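 DPPH in methanol (1 mL, 0.025 mg/mL) plus methanol 1.9 mL and compound in methanol, final 100, 50 and 10 µM; absorbance at 517 nm. Scavenging % = 1 − (A_sample − A_blank)/A_control, where the blank is compound without DPPH. Trolox reference.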

[16] = target: Aldo-keto reductase family 1 member B1 (Rattus norvegicus) (UniProt P07943); experiment: Uncompetitive inhibition of Wistar rat lens ALR2 at 2.5 mM using D,L-glyeraldehyde as substrate in presence of varying levels of NADPH by double reciprocal plot analysis; assay type: tissue-based
Summary of the method: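 Rat ALR2 kinetics run under the assay conditions with inhibitor at 10 and 5 nM. Either D,L-glyceraldehyde varied (7.5-0.94 mM) with cofactor 0.025 mM, or NADPH varied (25-3.125) with glyceraldehyde 2.5 mM. Mode assigned from double-reciprocal plots.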

Mus musculus [17] = experiment: Reno-protective activity in STZ-induced Kunming mouse model of diabetes assessed as urinary total protein excretion at 80 mg/kg, po administered daily via gavage for 8 weeks and measured at week 8 relative to control; assay type: functional
Rattus norvegicus = organism: Rattus norvegicus; experiment: Selectivity index, ratio of IC50 for Wistar rat kidney ALR1 to IC50 for Wistar rat lens ALR2
Summary of the method: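 Aldose reductases (ALR2, ALR1) prepared from Wistar rats (200-250 g). NADPH loss followed at 340 nm for 4 min after substrate start, following 10 min preincubation. ALR2: pH 6.2 phosphate, 30 °C, NADPH 0.10 mM, D,L-glyceraldehyde 10 mM. ALR1: pH 7.2, 37 °C, NADPH 0.12 mM, D-glucuronate 20 mM. 0.5% DMSO; non-enzymatic rate subtracted. IC50 from log dose-response with ≥3 concentrations (20-80% inhibition), triplicate.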

Mus musculus [18] = experiment: Antioxidant activity in STZ-induced diabetic Kunming mouse assessed as increase in GSH level in kidney at 160 mg/kg, po administered daily via gavage for 8 weeks and measured at 6 hrs post-final drug dose by microplate reader analysis; assay type: functional
Mus musculus [19] = experiment: Antioxidant activity in STZ-induced diabetic Kunming mouse assessed as reduction in liver MDA level at 160 mg/kg, po administered daily via gavage for 8 weeks and measured at 6 hrs post-final drug dose relative to STZ-treated group; assay type: functional; conditions: 1344 h

IC50 [10]: 4.9 µM
inhibition [16]: Active
Ratio IC50 (Rattus norvegicus): 710
SMILES: COc1cc(/C=C/c2cccc3c2oc(=O)n3CC(=O)O)ccc1O
inhibition in vivo at 80 mg/kg (Mus musculus [1]): 54%
inhibition in vivo at 80 mg/kg (Mus musculus [2]): 57%
inhibition in vivo at 160 mg/kg (Mus musculus [3]): 35%
Activity (Mus musculus [4]): inactive
inhibition in vivo at 80 mg/kg (Mus musculus [5]): 19%
Activity (Mus musculus [6]): 177%
Activity (Mus musculus [7]): 58%
Activity (Mus musculus [8]): Active
Activity (Mus musculus [9]): 93%
Activity (HEK-293T): Non-Toxic
Activity (Mus musculus [11]): Active
Activity (Mus musculus [12]): 15%
inhibition in vivo at 160 mg/kg (Mus musculus [13]): 20%
inhibition in vivo at 160 mg/kg (Mus musculus [14]): 19%
Activity [15]: 22.7%
Activity (Mus musculus [17]): 53%
Activity (Mus musculus [18]): 210%
inhibition in vivo at 160 mg/kg (Mus musculus [19]): 45%
